Experimental data reported in ChEMBL document CHEMBL5678813, “Optimization of a novel series of N-phenylindoline-5-sulfonamide-based acyl CoA:monoacylglycerol acyltransferase-2 inhibitors: Mitigation of CYP3A4 time-dependent inhibition and phototoxic liabilities” (Bioorg Med Chem, 2015).

How the values were obtained:
NIH3T3 = test: Cytotoxicity against BALB/c mouse 3T3 cells assessed as reduction in cell viability at 6.25 uM incubated for 1 hrs in absence of UV irradiation by Celltiter-Glo assay relative to control; type: toxicity, cell-based; conditions: nih3t3, 1 h
Outline: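 BALB/c 3T3 cells seeded at 2.5 × 10^3 cells/well and grown 1 day. Compound at 6.25 µM in EBSS with 1 mM HEPES, preincubated 1 h. Plate kept dark (–UV) while the paired plate was irradiated. Medium replaced, cultured 24 h more. Viability read as cellular ATP by CellTiter-Glo, % of 1% DMSO control; n = 3, mean ± SD.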

[1] = Total clearance in mouse at 0.1 mg/kg, iv administered as cassette dose by LC/MS/MS analysis; type: ADME, organism-based; conditions: in vivo
Outline: (§1)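 Non-fasted mice dosed by cassette, iv 0.1 mg/kg or po 1 mg/kg suspended in 0.5% methylcellulose aqueous solution; plasma obtained from blood by centrifugation, deproteinized with acetonitrile, and compound concentrations measured by LC/MS/MS.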

[2] = MRT in mouse at 1 mg/kg, po administered as cassette dose by LC/MS/MS analysis; type: ADME, organism-based; conditions: in vivo; outline: as §1
[3] = AUC in mouse at 1 mg/kg, po administered as cassette dose by LC/MS/MS analysis; type: ADME, organism-based; conditions: in vivo; outline: as §1
CYP3A4 = CYP3A4 (Homo sapiens, UniProt P08684); test: Reversible inhibition of CYP3A4 in human liver microsomes using midazolam as substrate at 10 uM incubated for 10 mins by LC/MS/MS analysis relative to control; type: ADME, Microsome; conditions: probe midazolam
Chain of CYP3A4 (P08684 whole entry, canonical isoform): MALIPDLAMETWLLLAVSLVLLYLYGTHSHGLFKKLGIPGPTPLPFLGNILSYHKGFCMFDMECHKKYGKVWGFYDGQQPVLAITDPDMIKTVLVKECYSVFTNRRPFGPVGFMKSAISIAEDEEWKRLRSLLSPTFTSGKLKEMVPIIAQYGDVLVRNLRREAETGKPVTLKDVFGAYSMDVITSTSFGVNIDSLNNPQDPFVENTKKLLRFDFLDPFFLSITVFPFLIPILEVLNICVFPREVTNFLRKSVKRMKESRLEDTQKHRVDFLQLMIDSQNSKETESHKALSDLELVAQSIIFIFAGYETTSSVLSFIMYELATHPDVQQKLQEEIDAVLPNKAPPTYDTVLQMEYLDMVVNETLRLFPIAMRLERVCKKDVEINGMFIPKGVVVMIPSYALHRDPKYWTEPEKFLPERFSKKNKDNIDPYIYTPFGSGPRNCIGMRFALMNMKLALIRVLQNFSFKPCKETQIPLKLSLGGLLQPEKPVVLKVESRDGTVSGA
Outline: (§2)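 Human liver microsomes at 0.1 mg/mL incubated 10 min at 37 °C with isoform-specific substrate and 10 µM test compound. Pairs: 1A2 tacrine/1-hydroxytacrine; 2C8 paclitaxel/6α-hydroxypaclitaxel; 2C9 tolbutamide/4-hydroxytolbutamide; 2D6 dextromethorphan/dextrorphan; 3A4 midazolam/1'-hydroxymidazolam. Stopped with acetonitrile/water; metabolite measured by LC/MS/MS.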

[4] = Volume of distribution at steady state in mouse at 0.1 mg/kg, iv administered as cassette dose by LC/MS/MS analysis; type: ADME, organism-based; conditions: in vivo, read-out: Vdss; outline: as §1
CYP1A2 = target: T1, CYP1A2 (Homo sapiens, UniProt P05177); test: Reversible inhibition of CYP1A2 in human liver microsomes using tacrine as substrate at 10 uM incubated for 10 mins by LC/MS/MS analysis relative to control; type: ADME, Microsome; conditions: probe tacrine; outline: as §2
T1 sequence (P05177 whole entry): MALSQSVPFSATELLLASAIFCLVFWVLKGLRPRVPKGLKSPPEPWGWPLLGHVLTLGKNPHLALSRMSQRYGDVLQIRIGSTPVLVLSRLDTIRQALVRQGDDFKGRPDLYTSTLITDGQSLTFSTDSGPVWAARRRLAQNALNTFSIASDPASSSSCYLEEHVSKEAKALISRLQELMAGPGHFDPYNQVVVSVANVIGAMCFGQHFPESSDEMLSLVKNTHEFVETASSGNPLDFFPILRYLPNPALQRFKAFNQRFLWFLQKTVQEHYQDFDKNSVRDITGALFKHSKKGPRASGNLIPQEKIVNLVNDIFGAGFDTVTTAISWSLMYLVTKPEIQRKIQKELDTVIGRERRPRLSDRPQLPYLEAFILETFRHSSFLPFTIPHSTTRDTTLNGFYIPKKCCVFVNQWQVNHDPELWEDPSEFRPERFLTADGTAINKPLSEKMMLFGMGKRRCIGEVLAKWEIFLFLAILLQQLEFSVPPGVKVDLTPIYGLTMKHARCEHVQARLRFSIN

[5] = target: T2, Diacylglycerol O-acyltransferase 2 (Homo sapiens, UniProt Q96PD7); test: Inhibition of N-terminal FLAG-tagged full-length human DGAT2 expressed in recombinant baculovirus infected Sf21 cells using [1-14C]-oleoyl-CoA and 1,2-dioleoyl-glycerol as substrate incubated for 40 mins by TLC analysis
T2 sequence (Q96PD7 whole entry): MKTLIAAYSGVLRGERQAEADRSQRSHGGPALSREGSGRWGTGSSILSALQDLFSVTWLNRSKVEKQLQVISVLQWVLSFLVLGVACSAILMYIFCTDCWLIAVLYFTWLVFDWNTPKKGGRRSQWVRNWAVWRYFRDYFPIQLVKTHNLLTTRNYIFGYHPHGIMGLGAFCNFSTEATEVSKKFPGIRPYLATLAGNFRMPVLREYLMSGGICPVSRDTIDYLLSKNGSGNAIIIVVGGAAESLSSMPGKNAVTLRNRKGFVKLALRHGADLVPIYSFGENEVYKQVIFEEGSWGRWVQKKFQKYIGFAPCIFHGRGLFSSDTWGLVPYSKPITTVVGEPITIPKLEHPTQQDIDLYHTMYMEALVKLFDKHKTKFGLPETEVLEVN
Outline: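 Membranes from baculovirus-infected Sf-21 cells, each enzyme at 30 µg/mL, incubated with 5 µM [1-14C]-oleoyl-CoA and 40 µM 1,2-dioleoyl-glycerol for 40 min at 32 °C. Lipids extracted by modified Bligh & Dyer, resolved on silica TLC, and radioactivity incorporated into lipids quantified.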

CYP2C9 = CYP2C9 (Homo sapiens, UniProt P11712); test: Reversible inhibition of CYP2C9 in human liver microsomes using tolbutamide as substrate at 10 uM incubated for 10 mins by LC/MS/MS analysis relative to control; type: ADME, Microsome; conditions: probe tolbutamide; outline: as §2
Chain of CYP2C9 (P11712 whole entry): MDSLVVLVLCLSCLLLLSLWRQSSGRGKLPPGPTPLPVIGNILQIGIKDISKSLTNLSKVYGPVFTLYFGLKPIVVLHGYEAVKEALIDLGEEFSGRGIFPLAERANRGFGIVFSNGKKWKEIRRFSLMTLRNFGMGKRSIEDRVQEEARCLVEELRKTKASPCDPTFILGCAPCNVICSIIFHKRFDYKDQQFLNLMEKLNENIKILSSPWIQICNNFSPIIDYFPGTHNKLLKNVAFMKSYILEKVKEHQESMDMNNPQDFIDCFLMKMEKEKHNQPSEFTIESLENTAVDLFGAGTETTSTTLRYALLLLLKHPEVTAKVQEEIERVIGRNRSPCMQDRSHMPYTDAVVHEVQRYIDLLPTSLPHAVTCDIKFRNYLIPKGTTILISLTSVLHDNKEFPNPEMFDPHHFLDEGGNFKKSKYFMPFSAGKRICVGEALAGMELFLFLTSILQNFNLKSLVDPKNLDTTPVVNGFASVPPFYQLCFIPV

[6] = Permeability of compound at pH 7.4 by PAMPA assay; type: ADME; conditions: read-out: permeability
Outline: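 Passive permeability measured by PAMPA at pH 7.4.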

Compound Cn1nc(C(F)(F)F)cc1-c1cnc(N2CCc3cc(S(=O)(=O)Nc4c(F)cc(Cl)cc4F)cc(N4CCCC4=O)c32)nc1 [TP-020] has an Activity (NIH3T3) of 99%, a clearance [1] of 3.42 mL/min/kg and an MRT [2] of 3.3 h. For the same compound, the AUC [3] was 2440 ng·h/mL, the inhibition at 10 min, 10 µM (CYP3A4) was less than 10% and the Vd [4] was 0.539 L/kg. It also gave an inhibition at 10 min, 10 µM (CYP1A2) of less than 10%, an IC50 [5] greater than 10 µM and an inhibition at 10 min, 10 µM (CYP2C9) of 17%. It also gave a Papp [6] of 16.6 ×10⁻⁶ cm/s.
